Measured values published in ChEMBL document CHEMBL1136992, “Further studies at neuropeptide s position 5: discovery of novel neuropeptide S receptor antagonists” (J Med Chem, 2009).
Calls of active or inactive are those of the source. The calls are words filed in the database; no cut-off is given here. Square brackets hold non-standard residues; d marks the D form. Peptide text beside a SMILES is read from it. d(aThr) = C[C@@H](O)[C@@H](N)C(=O)O; dCha = N[C@H](CC1CCCCC1)C(=O)O; dChg = N[C@@H](C(=O)O)C1CCCCC1; dPen = CC(C)(S)[C@@H](N)C(=O)O

Target: T1, Neuropeptide S receptor (Mus musculus) (UniProt Q8BZP8)
T1 sequence (whole entry): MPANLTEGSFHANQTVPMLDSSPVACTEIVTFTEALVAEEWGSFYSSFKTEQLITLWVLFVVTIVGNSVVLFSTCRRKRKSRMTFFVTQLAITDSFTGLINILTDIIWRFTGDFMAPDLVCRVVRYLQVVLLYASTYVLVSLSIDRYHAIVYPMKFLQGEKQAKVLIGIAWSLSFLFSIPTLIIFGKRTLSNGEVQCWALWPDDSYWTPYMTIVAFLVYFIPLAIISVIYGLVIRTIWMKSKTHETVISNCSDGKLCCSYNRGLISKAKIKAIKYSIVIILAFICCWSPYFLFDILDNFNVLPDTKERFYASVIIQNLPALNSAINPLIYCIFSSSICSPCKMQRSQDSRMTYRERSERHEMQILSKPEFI
Experiment: Agonist activity at mouse NPSR expressed in HEK293 cells up to 10 uM by calcium mobilization assay
Format: functional, cell-based
In short: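 HEK293 cells stably expressing mouse NPSR; intracellular calcium mobilization measured after peptide addition, concentration-response curves giving pEC50 and Emax as % over basal. Mean of at least four separate experiments performed in duplicate.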

Emax, inactive:
CC[C@H](C)C(NC(=O)[C@H](CC(N)=O)NC(=O)[C@H](CCCNC(=N)N)NC(=O)[C@H](Cc1ccccc1)NC(=O)[C@@H](N)CO)C(=O)N[C@H](C(=O)NCC(=O)N[C@H](C(=O)NCC(=O)N[C@@H](CCSC)C(=O)N[C@@H](CCCCN)C(=O)N[C@@H](CCCCN)C(=O)N[C@H](C(=O)N[C@@H](CO)C(=O)N[C@@H](Cc1ccccc1)C(=O)N[C@@H](CCC(N)=O)C(=O)N[C@@H](CCCNC(=N)N)C(=O)N[C@@H](C)C(=O)N[C@@H](CCCCN)C(=O)O)[C@@H](C)O)[C@@H](C)O)C(C)C (single isomer, unassigned)
CSCC[C@H](NC(=O)CNC(=O)[C@@H](NC(=O)CNC(=O)[C@@H](NC(=O)[C@H](NC(=O)[C@H](CC(N)=O)NC(=O)[C@H](CCCNC(=N)N)NC(=O)[C@H](Cc1ccccc1)NC(=O)[C@@H](N)CO)[C@@H](C)O)C(C)C)[C@@H](C)O)C(=O)N[C@@H](CCCCN)C(=O)N[C@@H](CCCCN)C(=O)N[C@H](C(=O)N[C@@H](CO)C(=O)N[C@@H](Cc1ccccc1)C(=O)N[C@@H](CCC(N)=O)C(=O)N[C@@H](CCCNC(=N)N)C(=O)N[C@@H](C)C(=O)N[C@@H](CCCCN)C(=O)O)[C@@H](C)O (H-SFRN[d(aThr)]VGTGMKKTSFQRAK-OH)
CC[C@@H](C)[C@@H](NC(=O)[C@H](CC(N)=O)NC(=O)[C@H](CCCNC(=N)N)NC(=O)[C@H](Cc1ccccc1)NC(=O)[C@@H](N)CO)C(=O)N[C@H](C(=O)NCC(=O)N[C@H](C(=O)NCC(=O)N[C@@H](CCSC)C(=O)N[C@@H](CCCCN)C(=O)N[C@@H](CCCCN)C(=O)N[C@H](C(=O)N[C@@H](CO)C(=O)N[C@@H](Cc1ccccc1)C(=O)N[C@@H](CCC(N)=O)C(=O)N[C@@H](CCCNC(=N)N)C(=O)N[C@@H](C)C(=O)N[C@@H](CCCCN)C(=O)O)[C@@H](C)O)[C@@H](C)O)C(C)C (H-SFRN[dI]VGTGMKKTSFQRAK-OH)
CSCC[C@H](NC(=O)CNC(=O)[C@@H](NC(=O)CNC(=O)[C@@H](NC(=O)[C@@H](CC1CCCCC1)NC(=O)[C@H](CC(N)=O)NC(=O)[C@H](CCCNC(=N)N)NC(=O)[C@H](Cc1ccccc1)NC(=O)[C@@H](N)CO)C(C)C)[C@@H](C)O)C(=O)N[C@@H](CCCCN)C(=O)N[C@@H](CCCCN)C(=O)N[C@H](C(=O)N[C@@H](CO)C(=O)N[C@@H](Cc1ccccc1)C(=O)N[C@@H](CCC(N)=O)C(=O)N[C@@H](CCCNC(=N)N)C(=O)N[C@@H](C)C(=O)N[C@@H](CCCCN)C(=O)O)[C@@H](C)O (H-SFRN[dCha]VGTGMKKTSFQRAK-OH)
CSCC[C@H](NC(=O)CNC(=O)[C@@H](NC(=O)CNC(=O)[C@@H](NC(=O)[C@H](NC(=O)[C@H](CC(N)=O)NC(=O)[C@H](CCCNC(=N)N)NC(=O)[C@H](Cc1ccccc1)NC(=O)[C@@H](N)CO)C1CCCCC1)C(C)C)[C@@H](C)O)C(=O)N[C@@H](CCCCN)C(=O)N[C@@H](CCCCN)C(=O)N[C@H](C(=O)N[C@@H](CO)C(=O)N[C@@H](Cc1ccccc1)C(=O)N[C@@H](CCC(N)=O)C(=O)N[C@@H](CCCNC(=N)N)C(=O)N[C@@H](C)C(=O)N[C@@H](CCCCN)C(=O)O)[C@@H](C)O (H-SFRN[dChg]VGTGMKKTSFQRAK-OH)
CSCC[C@H](NC(=O)CNC(=O)[C@@H](NC(=O)CNC(=O)[C@@H](NC(=O)[C@H](NC(=O)[C@H](CC(N)=O)NC(=O)[C@H](CCCNC(=N)N)NC(=O)[C@H](Cc1ccccc1)NC(=O)[C@@H](N)CO)C(C)(C)S)C(C)C)[C@@H](C)O)C(=O)N[C@@H](CCCCN)C(=O)N[C@@H](CCCCN)C(=O)N[C@H](C(=O)N[C@@H](CO)C(=O)N[C@@H](Cc1ccccc1)C(=O)N[C@@H](CCC(N)=O)C(=O)N[C@@H](CCCNC(=N)N)C(=O)N[C@@H](C)C(=O)N[C@@H](CCCCN)C(=O)O)[C@@H](C)O (H-SFRN[dPen]VGTGMKKTSFQRAK-OH)
